In ChEMBL document CHEMBL4373711, “Development of 3,5-Dinitrophenyl-Containing 1,2,4-Triazoles and Their Trifluoromethyl Analogues as Highly Efficient Antitubercular Agents Inhibiting Decaprenylphosphoryl-β-d-ribofuranose 2'-Oxidase” (J Med Chem, 2019):
≈ marks a conversion by molar mass, not a printed value. Calls of active or inactive are those of the source. The calls are words filed in the database; no cut-off is given here.

Key:
[1] = tested on: Mycobacterium tuberculosis; assay: Antitubercular activity against Mycobacterium tuberculosis H37Rv; assay type: functional
[2] = tested on: Mycobacterium tuberculosis; assay: Antimycobacterial activity against Mycobacterium tuberculosis H37Rv CNCTC My 331/88 after 14 days; assay type: functional; conditions: H37Rv CNCTC My 331/88, 336 h
Procedure, shortened: (§1)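 M. tuberculosis strains (H37Rv and clinical MDR/XDR isolates) tested by microdilution in Šula's semisynthetic medium. Compounds were dissolved in DMSO and tested at 32 to 0.03 µM in twofold steps. Inoculum was a 1.0 McFarland suspension diluted 10-3. Plates were incubated at 37 °C and read at 14 and 21 days.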

[3] = tested on: Mycobacterium tuberculosis; assay: Antimycobacterial activity against Mycobacterium tuberculosis H37Rv CNCTC My 331/88 after 21 days; assay type: functional; conditions: H37Rv CNCTC My 331/88, 504 h; procedure, shortened: as §1
Mycobacterium avium [4] = assay: Antimycobacterial activity against Mycobacterium avium CNCTC My 330/88 after 14 days; assay type: functional; conditions: CNCTC My 330/88, 336 h
Procedure, shortened: (§2)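 M. avium was tested by microdilution in Šula's semisynthetic medium, with compounds dissolved in DMSO and serially diluted from 1000 down to 1. Inoculum was a 1.0 McFarland suspension diluted 10-5. Plates were incubated at 37 °C and read at 14 and 21 days. […] Isoniazid and rifampicin served as standards.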

Mycobacterium avium [5] = assay: Antimycobacterial activity against Mycobacterium avium CNCTC My 330/88 after 21 days; assay type: functional; conditions: CNCTC My 330/88, 504 h; procedure, shortened: as §2
Mycobacterium kansasii [6] = assay: Antimycobacterial activity against Mycobacterium kansasii CNCTC My 235/80 after 7 days; assay type: functional; conditions: CNCTC My 235/80, 168 h
Procedure, shortened: (§3)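 Microdilution in Šula's semisynthetic medium; compounds in DMSO at 32–0.03 µM. Inoculum from 1.0 McFarland suspension diluted 10-4. […] Isoniazid and rifampicin as reference drugs.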

Mycobacterium kansasii [7] = assay: Antimycobacterial activity against Mycobacterium kansasii CNCTC My 235/80 after 14 days; assay type: functional; conditions: CNCTC My 235/80, 336 h; procedure, shortened: as §3
Mycobacterium kansasii [8] = assay: Antimycobacterial activity against Mycobacterium kansasii CNCTC My 235/80 after 21 days; assay type: functional; conditions: CNCTC My 235/80, 504 h; procedure, shortened: as §3
Mycobacterium kansasii [9] = assay: Antimycobacterial activity against Mycobacterium kansasii 6509/96 after 7 days; assay type: functional; conditions: 6509/96, 168 h; procedure, shortened: as §3
Mycobacterium kansasii [10] = assay: Antimycobacterial activity against Mycobacterium kansasii 6509/96 after 14 days; assay type: functional; conditions: 6509/96, 336 h; procedure, shortened: as §3
Mycobacterium kansasii [11] = assay: Antimycobacterial activity against Mycobacterium kansasii 6509/96 after 21 days; assay type: functional; conditions: 6509/96, 504 h; procedure, shortened: as §3
Staphylococcus aureus [12] = assay: Antibacterial activity against Staphylococcus aureus subsp. aureus ATCC 29213 CCM 4223 measured after 24 to 48 hrs by alamar blue dye based broth microdilution assay; assay type: functional, organism-based
Candida albicans [13] = assay: Antifungal activity against Candida albicans ATCC 24433 CCM 8320 measured after 24 to 48 hrs by alamar blue dye based broth microdilution assay; assay type: functional, organism-based
HepG2 = assay: Cytotoxicity against human HepG2 cells assessed as reduction in cell viability after 48 hrs by CellTiter 96 aqueous one solution assay; assay type: cell-based; conditions: HepG2, 48 h
[14] = Cytotoxicity against human HepG2 cells assessed as cell viability at 30 uM after 48 hrs by CellTiter 96 aqueous one solution assay relative to control; assay type: cell-based; conditions: read-out: Activity
Procedure, shortened: (§4)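 HepG2 (DMEM, 10% FBS, 1 mM pyruvate) or A431 (DMEM, 10% FBS) seeded 10,000 cells/well, 24 h at 37 °C, 5% CO2, then 30 µM compound for 48 h. MTS reagent 60 min, absorbance 490 nm, background subtracted; 0.1% DMSO vehicle = 100%, 10% SDS = 0% viability.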

A-431 = assay: Cytotoxicity against human A431 cells assessed as reduction in cell viability after 48 hrs by CellTiter 96 aqueous one solution assay; assay type: cell-based; conditions: A-431, 48 h
[15] = Cytotoxicity against human A431 cells assessed as cell viability at 30 uM after 48 hrs by CellTiter 96 aqueous one solution assay relative to control; assay type: cell-based, A-431; conditions: read-out: Activity; procedure, shortened: as §4
[16] = tested on: Mycobacterium tuberculosis; assay: Antimycobacterial activity against XDR Mycobacterium tuberculosis Praha 131 after 14 days; assay type: functional; conditions: Praha 131, 336 h; procedure, shortened: as §1
[17] = tested on: Mycobacterium tuberculosis; assay: Antimycobacterial activity against XDR Mycobacterium tuberculosis Praha 131 after 21 days; assay type: functional; conditions: Praha 131, 504 h; procedure, shortened: as §1
Staphylococcus aureus [18] = assay: Antibacterial activity against Staphylococcus aureus subsp. aureus ATCC 29213 CCM 4223 at highest concentration measured after 24 to 48 hrs by alamar blue dye based broth microdilution assay; assay type: functional, organism-based
Staphylococcus aureus [19] = assay: Antibacterial activity against methicillin-resistant Staphylococcus aureus subsp. aureus ATCC 43300 CCM 4750 at highest concentration measured after 24 to 48 hrs by alamar blue dye based broth microdilution assay; assay type: functional, organism-based
[20] = tested on: Staphylococcus epidermidis; assay: Antibacterial activity against Staphylococcus epidermidis at highest concentration measured after 24 to 48 hrs by alamar blue dye based broth microdilution assay; assay type: functional, organism-based
Enterococcus faecalis = assay: Antibacterial activity against Enterococcus faecalis ATCC 29212 CCM 4224 at highest concentration measured after 24 to 48 hrs by alamar blue dye based broth microdilution assay; assay type: functional, organism-based
Escherichia coli = assay: Antibacterial activity against Escherichia coli ATCC 25922 CCM 3954 at highest concentration measured after 24 to 48 hrs by alamar blue dye based broth microdilution assay; assay type: functional, organism-based
Klebsiella pneumoniae = assay: Antibacterial activity against Klebsiella pneumoniae at highest concentration measured after 24 to 48 hrs by alamar blue dye based broth microdilution assay; assay type: functional, organism-based
Serratia marcescens = assay: Antibacterial activity against Serratia marcescens at highest concentration measured after 24 to 48 hrs by alamar blue dye based broth microdilution assay; assay type: functional, organism-based
Pseudomonas aeruginosa = assay: Antibacterial activity against Pseudomonas aeruginosa ATCC 27853 CCM 3955 at highest concentration measured after 24 to 48 hrs by alamar blue dye based broth microdilution assay; assay type: functional, organism-based
Candida albicans [21] = assay: Antifungal activity against Candida albicans ATCC 24433 CCM 8320 at highest concentration measured after 24 to 48 hrs by alamar blue dye based broth microdilution assay; assay type: functional, organism-based
Pichia kudriavzevii = assay: Antifungal activity against Candida krusei ATCC 6258 CCM8271 at highest concentration measured after 24 to 48 hrs by alamar blue dye based broth microdilution assay; assay type: functional, organism-based
Candida parapsilosis = assay: Antifungal activity against Candida parapsilosis ATCC 22019 CCM 8260 at highest concentration measured after 24 to 48 hrs by alamar blue dye based broth microdilution assay; assay type: functional, organism-based
Candida tropicalis = assay: Antifungal activity against Candida tropicalis ATCC 750 CCM 8264 at highest concentration measured after 24 to 48 hrs by alamar blue dye based broth microdilution assay; assay type: functional, organism-based
Aspergillus fumigatus = assay: Antifungal activity against Aspergillus fumigatus ATCC 204305 at highest concentration measured after 24 to 48 hrs by alamar blue dye based broth microdilution assay; assay type: functional, organism-based
Aspergillus flavus = assay: Antifungal activity against Aspergillus flavus CCM 8363 at highest concentration measured after 24 to 48 hrs by alamar blue dye based broth microdilution assay; assay type: functional, organism-based
Lichtheimia corymbifera = assay: Antifungal activity against Lichtheimia corymbifera CCM 8077 at highest concentration measured after 24 to 48 hrs by alamar blue dye based broth microdilution assay; assay type: functional, organism-based
[22] = tested on: Trichophyton interdigitale; assay: Antifungal activity against Trichophyton interdigitale ATCC 9533 CCM 8377 at highest concentration measured after 72 to 120 hrs by alamar blue dye based broth microdilution assay; assay type: functional
[23] = Genotoxicity in Salmonella typhimurium TA100 at 30 uM in presence of rat liver S9 fraction by Ames test; assay type: toxicity, subcellular; conditions: salmonella enterica subsp. enterica serovar typhimurium, s9, 30 µM
Procedure, shortened: (§5)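 Microplate fluctuation Ames reverse-mutation test following kit instructions; TA98 detects frameshift and TA100 base-exchange mutations. Compound at 30 µM final with Aroclor-1254-induced rat liver S9 plus cofactors.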

[24] = Genotoxicity in Salmonella typhimurium TA98 at 30 uM in presence of rat liver S9 fraction by Ames test; assay type: toxicity, subcellular; conditions: salmonella enterica subsp. enterica serovar typhimurium, s9, 30 µM; procedure, shortened: as §5

| Structure (SMILES) | MIC [1] | MIC99 [2] | MIC99 [3] | MIC99 (Mycobacterium avium [4]) | MIC99 (Mycobacterium avium [5]) | MIC99 (Mycobacterium kansasii [6]) | MIC99 (Mycobacterium kansasii [7]) | MIC99 (Mycobacterium kansasii [8]) | MIC99 (Mycobacterium kansasii [9]) | MIC99 (Mycobacterium kansasii [10]) | MIC99 (Mycobacterium kansasii [11]) | IC50 (HepG2) | viability at 48 h, 30 µM [14] | IC50 (A-431) | viability at 48 h, 30 µM [15] | other results |
| --- | --- | --- | --- | --- | --- | --- | --- | --- | --- | --- | --- | --- | --- | --- | --- | --- |
| O=c1nc(N2CCN(CC3CCCCC3)CC2)sc2c([N+](=O)[O-])cc(C(F)(F)F)cc12 [MACOZINONE] | 0.0004 µM (≈ 0.000183 µg/mL) |  |  |  |  |  |  |  |  |  |  |  |  |  |  |  |
| CSc1nnc(-c2cc([N+](=O)[O-])cc([N+](=O)[O-])c2)n1Cc1ccccc1 |  | 0.5 µM (≈ 0.186 µg/mL) | 1 µM (≈ 0.371 µg/mL) | 500 µM (≈ 186 µg/mL) | 500 µM (≈ 186 µg/mL) | 2 µM (≈ 0.743 µg/mL) | 4 µM (≈ 1.49 µg/mL) | 4 µM (≈ 1.49 µg/mL) | 4 µM (≈ 1.49 µg/mL) | 8 µM (≈ 2.97 µg/mL) | 8 µM (≈ 2.97 µg/mL) | > 30 µM | 93% | > 30 µM | 83% | Activity (Staphylococcus aureus [12]): Active; Activity (Candida albicans [13]): Active |
| COc1nc2ccc(Br)cc2cc1[C@@H](c1ccccc1)[C@@](O)(CCN(C)C)c1cccc2ccccc12 [BEDAQUILINE] | 0.05 µM (≈ 0.0278 µg/mL) |  |  |  |  |  |  |  |  |  |  |  |  |  |  |  |
| Cn1c(SCc2ccc(Cl)cc2)nnc1-c1cc([N+](=O)[O-])cc([N+](=O)[O-])c1 |  | 0.125 µM (≈ 0.0507 µg/mL) | 0.125 µM (≈ 0.0507 µg/mL) | 8 µM (≈ 3.25 µg/mL) | 8 µM (≈ 3.25 µg/mL) | 0.25 µM (≈ 0.101 µg/mL) | 0.5 µM (≈ 0.203 µg/mL) | 0.5 µM (≈ 0.203 µg/mL) | 0.125 µM (≈ 0.0507 µg/mL) | 0.25 µM (≈ 0.101 µg/mL) | 0.5 µM (≈ 0.203 µg/mL) | > 30 µM | 104% | > 30 µM | 85% | MIC99 [16]: 0.125 µM (≈ 0.0507 µg/mL); MIC99 [17]: 0.125 µM (≈ 0.0507 µg/mL); Activity (Staphylococcus aureus [18]): inactive; Activity (Staphylococcus aureus [19]): inactive; Activity [20]: inactive; Activity (Enterococcus faecalis): inactive; Activity (Escherichia coli): inactive; Activity (Klebsiella pneumoniae): inactive; Activity (Serratia marcescens): inactive; Activity (Pseudomonas aeruginosa): inactive; Activity (Candida albicans [21]): inactive; Activity (Pichia kudriavzevii): inactive; Activity (Candida parapsilosis): inactive; Activity (Candida tropicalis): inactive; Activity (Aspergillus fumigatus): inactive; Activity (Aspergillus flavus): inactive; Activity (Lichtheimia corymbifera): inactive; Activity [22]: inactive; Activity [23]: Non-Toxic; Activity [24]: Non-Toxic |
| O=[N+]([O-])c1cn2c(n1)OC[C@@H](OCc1ccc(OC(F)(F)F)cc1)C2 [PRETOMANID] | 0.05 to 0.7 µM (≈ 0.018 to 0.251 µg/mL) |  |  |  |  |  |  |  |  |  |  |  |  |  |  |  |
| O=[N+]([O-])c1cc(-c2nnc(SCc3ccc(Cl)c(Cl)c3)n2Cc2ccccc2)cc([N+](=O)[O-])c1 |  | 0.25 µM (≈ 0.129 µg/mL) | 0.25 µM (≈ 0.129 µg/mL) | 62 µM (≈ 32 µg/mL) | 62 µM (≈ 32 µg/mL) | 0.25 µM (≈ 0.129 µg/mL) | 0.25 µM (≈ 0.129 µg/mL) | 0.25 µM (≈ 0.129 µg/mL) | 0.06 µM (≈ 0.031 µg/mL) | 0.125 µM (≈ 0.0645 µg/mL) | 0.125 µM (≈ 0.0645 µg/mL) | > 30 µM | 103% | > 30 µM | 97% | MIC99 [16]: 0.125 µM (≈ 0.0645 µg/mL); MIC99 [17]: 0.25 µM (≈ 0.129 µg/mL); Activity (Staphylococcus aureus [18]): inactive; Activity (Staphylococcus aureus [19]): inactive; Activity [20]: inactive; Activity (Enterococcus faecalis): inactive; Activity (Escherichia coli): inactive; Activity (Klebsiella pneumoniae): inactive; Activity (Serratia marcescens): inactive; Activity (Pseudomonas aeruginosa): inactive; Activity (Candida albicans [21]): inactive; Activity (Pichia kudriavzevii): inactive; Activity (Candida parapsilosis): inactive; Activity (Candida tropicalis): inactive; Activity (Aspergillus fumigatus): inactive; Activity (Aspergillus flavus): inactive; Activity (Lichtheimia corymbifera): inactive; Activity [22]: inactive; Activity [23]: Non-Toxic; Activity [24]: Toxic |
| C[C@]1(COc2ccc(N3CCC(Oc4ccc(OC(F)(F)F)cc4)CC3)cc2)Cn2cc([N+](=O)[O-])nc2O1 | 0.023 µM (≈ 0.0123 µg/mL) |  |  |  |  |  |  |  |  |  |  |  |  |  |  |  |
